Results as given in PubChem BioAssay AID1040 (The Scripps Research Institute Molecular Screening Center, 2008).
In all, about 200,000 compounds went through this assay and about 2,000 (1%) were called active. Many of the other results were omitted from the sample, so actives are more common in it than they were. A number with no mark means an inactive call.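 Rule for the calls: active = inhibition above the campaign mean inhibition of all tested compounds plus 3 SD (cut at about 20% in these data); inactive = the rest.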

molecular target: Neuropeptide Y receptor type 1 (Homo sapiens) (UniProt P25929); assay: blockers of human neuropeptide Y Y1 receptor – cell-based, primary screen (AID 1040); details: HEK293-CNG Y1 cells, membrane potential fluorescence; at 3.6 µM; stronger effect = higher value; NPY at EC95, then isoproterenol;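 note: 0% = DMSO wells given NPY plus isoproterenol and 100% = isoproterenol alone without NPY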
In short: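 Material: HEK293 Y1/CNG channel cell line | Also added: NPY (25 nM), isoproterenol (1 µM), Ro 20-1724 (25 µM) | Compound: One concentration, 3.6 µM, in 0.4% DMSO | Schedule: 3 h dye uptake, 1 h room-temperature compound, 45 min post-isoproterenol | Signal: Membrane-potential fluorescent dye readout | Read-out: % inhibition of NPY effect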

Sequence of Neuropeptide Y receptor type 1 (Homo sapiens) (P25929 whole entry, looked up): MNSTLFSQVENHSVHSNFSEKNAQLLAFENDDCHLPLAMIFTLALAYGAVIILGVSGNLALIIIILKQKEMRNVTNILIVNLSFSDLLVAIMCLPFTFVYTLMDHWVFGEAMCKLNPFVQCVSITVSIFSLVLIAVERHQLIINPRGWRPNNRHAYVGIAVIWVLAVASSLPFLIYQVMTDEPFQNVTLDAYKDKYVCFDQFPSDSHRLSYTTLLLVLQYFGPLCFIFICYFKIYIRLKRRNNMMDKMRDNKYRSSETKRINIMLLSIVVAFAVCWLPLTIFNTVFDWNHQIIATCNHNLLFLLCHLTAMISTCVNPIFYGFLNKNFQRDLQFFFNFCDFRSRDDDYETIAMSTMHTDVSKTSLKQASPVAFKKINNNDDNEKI

Row | Structure (SMILES) | inhibition
1 | O=C(C(=O)N1CCc2ccccc2C1)N1CCc2ccccc2C1 | 1.24%
2 | Cc1ccc(O)c(CCc2ccccc2)n1 | 1.07%
3 | C(=C\c1ccccc1)/CSc1nnc(-c2cccnc2)n1Cc1ccco1 | 9.54%
4 | CSc1cccc(NC(=S)N(Cc2ccccc2)Cc2ccccn2)c1 | 5.5%
5 | CCc1cccc(NC(=O)CCNS(=O)(=O)c2cccc3nonc23)c1 | 0.89%
6 | Cc1ccc(C)c2[nH]c(=O)c(CCNC(=O)c3cccs3)cc12 | 1.69%
7 | CC(=O)c1nn(-c2cccc(Br)c2)cc1C(=O)c1cccc2ccccc12 | -2.46%
8 | CCCCN(CC)C(=O)c1ccc2c(c1)OCO2 | -2.36%
9 | COc1ccc(CCN(C(=O)COc2ccccc2)c2nc(-c3ccccc3)cs2)cc1OC | 37.1% (active)
10 | Cc1nc(-c2ccccc2)sc1C(=O)/C=C/N(C)C | 6.13%
11 | O=C(Cc1cccs1)N(CC1CCCO1)C1(C(=O)NC2CCCCC2)CCCCC1 (centres undefined) | 50.3% (active)
12 | CCC1CCCCN1C(=O)CSc1nc2c(c(=O)n(C)c(=O)n2C)n1C (centres undefined) | 4.16%
13 | Cc1cccc(C)c1OCC(=O)NC(Cc1c[nH]c2ccccc12)C(=O)O (centres undefined) | 6.9%
14 | ClC1(Cl)CC1CSc1ncn[nH]1 (centres undefined) | 3.1%
15 | O=C1C(=O)N(c2ccccc2)c2ccccc21 | 7.08%
16 | CCn1cc(C(=O)NCc2ccc3c(c2)OCO3)c2cc(OC)c(OC)cc2c1=O | 1.79%
17 | CCCCOC(=O)Nc1sc2nc(C)cc(C)c2c1-n1cccc1 | 2.5%
18 | O=C(NC(c1ccccc1)c1ccccc1)N1CCN(CCO)CC1 | 3.34%
19 | O=S(=O)(O)c1nc2ccccc2n1Cc1ccc(Cl)cc1 | 21.2% (active)
20 | COc1ccc(OC)c(NC(=O)CSc2nc3cccnc3n2C)c1 | 10.8%
21 | CCCC(=O)Nc1nc2ccc(NC(=O)c3c(F)c(F)c(OC)c(F)c3F)cc2s1 | 33.9% (active)
22 | Cc1cc(C)nc(NS(=O)(=O)c2ccc(N/C=C\C(=O)c3cccs3)cc2)n1 | 1.24%

Row | Structure (SMILES) | inhibition
23 | O=C(O)CSc1nccc2ccccc12 | 21.7% (active)
24 | OCCNCc1cccc(OCc2ccccc2Cl)c1 | 11.2%
25 | O=c1c2ccccc2nc2n1C1(CCCCC1)Cc1ccccc1-2 | 32% (active)
26 | Oc1ccccc1C=NC1CCCCC1N=Cc1ccccc1O (centres undefined) | 4.16%
27 | O=C(Nc1nc2ccc([N+](=O)[O-])cc2s1)c1ccc(S(=O)(=O)N2CCCc3ccccc32)cc1 | -0.71%
28 | CCCOc1ccc(C(=O)C(CCC(CNCC)C(=O)c2ccc(OCCC)cc2)CNCC)cc1 (centres undefined) | 41.9% (active)
29 | Cc1nc(Cl)c2oc3ccccc3c2n1 | 3.46%
30 | C=C(C)Cn1c(SCC(=O)NCc2ccco2)nc2sc3c(c2c1=O)CCC3 | 8.57%
31 | Clc1ccccc1-c1cc(COc2ccc3ccccc3c2)no1 | 25.6% (active)
32 | O=C(CSc1nc2ccc(Nc3nc(N4CCOCC4)nc(N4CCOCC4)n3)cc2s1)NCc1ccco1 | 2.78%
33 | NC(N)=N/N=C/c1ccc(OCc2ccc(Cl)cc2Cl)cc1 | 22.1% (active)
34 | CN(C)CCCCCN(C)Cc1cc2ccccc2o1 | 22.6% (active)
35 | c1cncc(-c2nnc3n2C2(CCCCC2)Cc2ccccc2-3)c1 | 1.15%
36 | COC(=O)c1ccc(NC(=S)NN2CCOCC2)cc1 | 4.27%
37 | CC(Oc1ccc(Cl)cc1)C(=O)OCC(=O)Nc1ncc(Cl)cc1Cl (centres undefined) | 2.64%
38 | COc1ccc(NC(=O)CCNS(=O)(=O)c2ccc3c(c2)c(=O)n(C)c(=O)n3C)cc1OC | 5.39%
39 | COc1ccccc1NC(=O)CSc1nc2sc(C)c(C)c2c(=O)n1Cc1ccco1 | 9.58%
40 | Cc1ccc(/C=N/NC(=O)c2sccc2OCc2ccc(F)cc2)cc1 | 27.2% (active)
41 | c1ccc(-c2[nH]ncc2-c2nc3ccccc3[nH]2)cc1 | -3.83%
42 | CS(=O)(=O)n1nc(-c2ccccc2)nc1NCc1ccco1 | -0.86%
43 | CS(=O)(=O)N1CCCC(C(=O)N2CCOCC2)C1 (centres undefined) | 94.5% (active)
44 | Cc1cc(C)c2[nH]c(=O)c(CN(Cc3ccccc3)C(=S)NCCCN(C)C)cc2c1 | 25.1% (active)

Row | Structure (SMILES) | inhibition
45 | O=C(COc1cccc(F)c1)Oc1ccc(C(=O)c2ccccc2)cc1 | 2.24%
46 | COc1ccc(C(CCNCc2ccccc2F)c2ccc(F)cc2)cc1 (centres undefined) | 9.35%
47 | O=[N+]([O-])c1cccc(C2=NCCS2)c1 | 2.43%
48 | CCOC(=O)C1CCN(C(=O)/C=C/c2cc(OC)c(OC)c(OC)c2)CC1 | -1.4%
49 | CCCS(=O)(=O)N1CCC(CCOc2ccccc2)(C(=O)OCC)CC1 | 6.41%
50 | O=S(=O)(O)c1nc2ccccc2n1Cc1ccc(Cl)cc1Cl | -2.49%
51 | OC(COc1cccc(OCC(O)CN2CCCC2)c1)CN1CCCC1 (centres undefined) | 6.73%
52 | Cc1ccc(C(=O)N/C(=C/c2cccs2)C(=O)N2CCCCC2)cc1 | 0.27%
53 | Cc1ccc(C(=O)NCC(=O)O)s1 | -2.04%
54 | CCCCn1nc(C(=O)N2CCc3ccccc32)c2ccccc2c1=O | 28.5% (active)
55 | CCOC(=O)C1CCCN(C(=O)COc2ccc(N(C)S(=O)(=O)c3ccc(C)cc3)cc2)C1 (centres undefined) | 2%
56 | O=C(c1ccc(CSc2ccccc2)cc1)N1CCCCCC1 | -0.16%
57 | Cc1cccc2cc(CN(Cc3ccc4c(c3)OCO4)Cc3nnnn3C3CCCC3)c(=O)[nH]c12 | -4.12%
58 | CCCCCOC(=O)c1ccc(N2C(=O)C3C4C=CC(C4)C3C2=O)cc1 (centres undefined) | -0.77%
59 | CCCCCCC(=O)Nc1nc(C)c(-c2csc(Nc3cccc(OC)c3)n2)s1 | 28.2% (active)
60 | NS(=O)(=O)c1ccc(CCNC(=O)c2ccc([N+](=O)[O-])cc2[N+](=O)[O-])cc1 | 0.19%
61 | CN(C)CCNC(=O)/C(=C/c1cccc([N+](=O)[O-])c1)NC(=O)c1ccccc1 | 2.65%
62 | O=C(NCCCN1CCOCC1)c1ccccc1NS(=O)(=O)c1ccc(Br)cc1 | 11.9%
63 | O=C(CN1CCN(c2ncc(C(F)(F)F)cc2Cl)CC1)Nc1ccc2c(c1)OCO2 | 23.8% (active)
64 | CN(C)S(=O)(=O)c1cc(NC(=O)CN2C(=O)NC3(CCCc4ccccc43)C2=O)ccc1Cl (centres undefined) | -4.16%
